This passage reports Activity and MIC results from ChEMBL document CHEMBL4041461, “Discovery of 6,7-dihydro-3H-pyrano[4,3-c]isoxazol-3-ones as a new class of pathogen specific anti-leptospiral agents” (Eur J Med Chem, 2017).

Holding throughout (assay type): functional
The subject of assay [1] is Leptospira interrogans serovar Autumnalis. Nature of the assay: Antibacterial activity against Leptospira interrogans serovar Autumnalis N2 at 500 ug/mL after 2 hrs by micro dilution assay. The method, boiled down:
(§1)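 Preliminary screen by broth microdilution against L. interrogans serovar Autumnalis strain N2, each compound at 500, 250, 125, 62.5 and 31.25 µg/mL. Growth at each concentration was scored as resistance (R) or inhibition (I), and the MIC was taken from these scores. Triplicates.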

Assay [2] has the same test system. Put plainly: Antibacterial activity against Leptospira interrogans serovar Autumnalis N2 at 250 ug/mL after 2 hrs by micro dilution assay. The method, boiled down: as §1
The test system is the same in assay [3]. Nature of the assay: Antibacterial activity against Leptospira interrogans serovar Autumnalis N2 at 62.5 ug/mL after 2 hrs by micro dilution assay. Summed up:
as §1

Assay [4] shares this test system. Put plainly: Antibacterial activity against Leptospira interrogans serovar Autumnalis N2 at 125 ug/mL after 2 hrs by micro dilution assay. The method, boiled down: as §1
Assay [5] has the same test system. Nature of the assay: Antibacterial activity against Leptospira interrogans serovar Autumnalis N2 at 31.25 ug/mL after 2 hrs by micro dilution assay. Summed up:
as §1

A short description of assay [6]: Antibacterial activity against Leptospira interrogans serovar Autumnalis N2 after 2 hrs by micro dilution assay. Conditions: N2, 2 h.
A short description of assay [7]: Antibacterial activity against Leptospira interrogans serovar Pyrogenes Salinem after 2 hrs by micro dilution assay.
Assay [8] is described as follows: Antibacterial activity against Leptospira interrogans serovar Canicola Hond Utrecht IV after 2 hrs by micro dilution assay.
The nature of assay [9]: Antibacterial activity against Leptospira interrogans serovar Icterohaemorrhagiae RGA after 2 hrs by micro dilution assay.
A short description of assay [10]: Antibacterial activity against Leptospira interrogans serovar Pomona after 2 hrs by micro dilution assay.
Assay [11] can be described thus: Antibacterial activity against Leptospira interrogans serovar Hebdomadis after 2 hrs by micro dilution assay.
Assay [12] can be described thus: Antibacterial activity against Leptospira interrogans serovar Bataviae Swart after 2 hrs by micro dilution assay.
A short description of assay [13]: Antibacterial activity against Leptospira interrogans serovar Hardjo Hardjoprajitno after 2 hrs by micro dilution assay.
A short description of assay [14]: Antibacterial activity against Leptospira interrogans serovar Grippotyphosa Moskva V after 2 hrs by micro dilution assay.
Assay [15] in a line: (§2) Antibacterial activity against Leptospira interrogans serovar Semaranga after 2 hrs by micro dilution assay.
Assay [16] in a line: Antibacterial activity against Leptospira interrogans serovar Javanica Poi after 2 hrs by micro dilution assay.
Assay [17] is described as follows: Antibacterial activity against Leptospira interrogans serovar Australis Ballico after 2 hrs by micro dilution assay.
A short description of assay [18]: Antibacterial activity against Leptospira interrogans serovar Ballum Mus 127 after 2 hrs by micro dilution assay. To be noted: Mus 127, 2 h.
Assay [19] relates to Leptospira interrogans serovar Canicola. Put plainly: Antibacterial activity against Leptospira interrogans serovar Canicola PAI-1 infected cyclophosphamide-treated BALB/c mouse assessed as mouse survival at 5 mg/kg, ip administered once daily for 3 days. The method, boiled down:
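Cyclophosphamide-treated (Cy-)BALB/c mice were challenged with pathogenic Leptospira Canicola. They were dosed once daily for 3 days at 5, 10 or 20 mg/kg. Controls were untreated mice and doxycycline at 5 mg/kg once daily. Survival was recorded to the end of the study period. Kidneys were checked by 16S qPCR and by re-isolation in EMJH semi-solid medium.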

The test system of the next assay is Leptospira interrogans. The assay is described as §2.

Structures are written as SMILES. Converted amounts (≈) assume the structure as drawn. The source made the active and inactive calls. The rule behind the calls is not given here.

Regarding `CC1(C)CC(O)=C2C(=O)c3ccccc3C=C2O1`, the result in [1] and in assay [2] was Active. In addition, the outcome in assay [3], in assay [4] and in assay [5] was inactive.

The MIC is the lowest concentration found to suppress growth. In the case of `COc1ccc(C2=C3C(=O)ON=C3CC(C)(C)O2)cc1`, the result in assay [1] and in assay [2] was Active. Besides, the MIC in assay [6], in assay [7], in assay [8], in [9], in assay [10] and in assay [11] was 250 µg/mL (≈ 915 µM) in each case. In addition, the MIC in assay [12] was found to be 250 µg/mL (≈ 915 µM); in assay [13] it was 250 µg/mL (≈ 915 µM); in assay [14], 250 µg/mL (≈ 915 µM); in assay [15], 500 µg/mL (≈ 1830 µM); in [16] it was 250 µg/mL (≈ 915 µM); in assay [17], 125 µg/mL (≈ 457 µM). In assay [18], this molecule displayed an MIC of 125 µg/mL (≈ 457 µM). In addition, the outcome in assay [3], in assay [4] and in assay [5] was inactive.

On to `COc1cc(OC)cc(C2=C3C(=O)ON=C3CC(C)(C)O2)c1`, for which the result in assay [1], in assay [2], in [3], in assay [4] and in assay [5] was inactive.

Regarding `CC1=C2C(=O)ON=C2CC(C)(C)O1`, the outcome in [1] was Active. The result in [2], in [3], in assay [4] and in assay [5] was inactive. For the same molecule, the minimum inhibitory concentration (MIC) in [6] was found to be 500 µg/mL (≈ 2760 µM); in assay [7], 250 µg/mL (≈ 1380 µM); in assay [8] it was 250 µg/mL (≈ 1380 µM); in assay [9] it was 125 µg/mL (≈ 690 µM); in assay [10], 250 µg/mL (≈ 1380 µM); in assay [11], 250 µg/mL (≈ 1380 µM). In addition, the MIC was found to be 250 µg/mL (≈ 1380 µM) in assay [12]; 500 µg/mL (≈ 2760 µM) in assay [13]; 500 µg/mL (≈ 2760 µM) in [14]; 500 µg/mL (≈ 2760 µM) in assay [15]; 500 µg/mL (≈ 2760 µM) in [16]; 500 µg/mL (≈ 2760 µM) in [17]. The same molecule had an MIC in assay [18] of 500 µg/mL (≈ 2760 µM).

Consider `C[C@H]1c2cccc(O)c2C(=O)C2=C(O)[C@]3(O)C(=O)C(C(N)=O)=C(O)[C@@H](N(C)C)[C@@H]3[C@@H](O)[C@@H]21.O` [DOXYCYCLINE], for which the result in [1], in assay [2] and in [19] was Active. Also, the MIC in assay [6] is 200 µg/mL; in [7] it was 200 µg/mL; in [8], 200 µg/mL; in assay [9], 200 µg/mL; in assay [10] it was 100 µg/mL; in assay [11] it was 200 µg/mL. Further, the MIC in assay [12] was 100 µg/mL; in [13], 100 µg/mL; in [14], 200 µg/mL; in assay [15] it was 100 µg/mL; in assay [16] it was 200 µg/mL; in assay [17] it was 200 µg/mL. The same molecule yielded an MIC in assay [18] of 100 µg/mL. For the same molecule, the result in assay [3], in assay [4] and in assay [5] was inactive.

In the case of `COc1cc(OC)c2c(O)c3c(cc2c1)OC(C)(C)CC3=O`, the outcome in [1], in assay [2], in assay [3], in assay [4] and in assay [5] was inactive.

For the molecule `CC1(C)CC2=NOC(=O)C2=C(c2ccc(Cl)cc2)O1`, the outcome in [1] and in assay [2] was Active. For the same molecule, the MIC in assay [6] is 250 µg/mL (≈ 900 µM); in assay [7], 250 µg/mL (≈ 900 µM); in assay [8], 125 µg/mL (≈ 450 µM); in [9], 250 µg/mL (≈ 900 µM); in [10], 250 µg/mL (≈ 900 µM); in assay [11] it was 250 µg/mL (≈ 900 µM). For the same molecule, the MIC in [12] stood at 250 µg/mL (≈ 900 µM); in [13] it was 250 µg/mL (≈ 900 µM); in assay [14], 250 µg/mL (≈ 900 µM); in assay [16], 250 µg/mL (≈ 900 µM); in assay [17], 125 µg/mL (≈ 450 µM); in assay [18] it was 250 µg/mL (≈ 900 µM). In addition, the outcome in assay [3], in [4] and in assay [5] was inactive. Also, the MIC result in the assay on Leptospira interrogans was “inactive”.

As to `CC1(C)CC2=NOC(=O)C2=C(c2ccco2)O1`, the result in [1], in [2], in assay [3], in [4] and in assay [5] was inactive.

On to `CC1(C)CC(=O)c2c(cc3ccccc3c2O)O1`, for which the outcome in [1] was Active. Also, the result in [2], in [3], in [4] and in assay [5] was inactive.

For `CC1(C)CC2=NOC(=O)C2=C(c2ccccc2)O1`, the result in assay [1], in [2], in [3], in [4] and in [5] was inactive.

On to `CC1CC(=O)c2c(cc3ccccc3c2O)O1` (centres undefined), for which the outcome in assay [1] and in assay [2] was Active. In addition, the outcome in assay [3], in assay [4] and in assay [5] was inactive.

Take `CC1(C)CC2=NOC(=O)C2=C(c2ccccc2Cl)O1`: the outcome in assay [1], in assay [2], in assay [3], in [4] and in [5] was inactive.

Take `COc1cc(OC)c2c(O)c3c(cc2c1)OC(C)CC3=O` (centres undefined): the outcome in assay [1], in [2], in assay [3], in assay [4] and in [5] was inactive.

On to `CC1(C)CC2=NOC(=O)C2=C(c2cccc3ccccc23)O1`, for which the outcome in [1] and in assay [2] was Active. For the same molecule, the MIC in [6] amounted to 250 µg/mL (≈ 852 µM); in [7], 500 µg/mL (≈ 1700 µM); in assay [8], 250 µg/mL (≈ 852 µM); in [9], 250 µg/mL (≈ 852 µM); in [10] it was 500 µg/mL (≈ 1700 µM); in assay [11] it was 250 µg/mL (≈ 852 µM). The MIC in [12] came out at 125 µg/mL (≈ 426 µM); in assay [13] it was 500 µg/mL (≈ 1700 µM); in assay [14] it was 250 µg/mL (≈ 852 µM); in assay [15], 500 µg/mL (≈ 1700 µM); in [16], 500 µg/mL (≈ 1700 µM); in [17], 125 µg/mL (≈ 426 µM). The same molecule showed an MIC in assay [18] of 125 µg/mL (≈ 426 µM). In addition, the result in [3], in [4] and in [5] was inactive.

For the molecule `CCC1=C2C(=O)ON=C2CC(C)(C)O1`, the outcome in [1] and in [2] was Active. The MIC in assay [6] stood at 250 µg/mL (≈ 1280 µM); in assay [7], 250 µg/mL (≈ 1280 µM); in assay [8], 250 µg/mL (≈ 1280 µM); in assay [9] it was 250 µg/mL (≈ 1280 µM); in assay [10], 250 µg/mL (≈ 1280 µM); in [11], 125 µg/mL (≈ 640 µM). The MIC in [12] was determined as 125 µg/mL (≈ 640 µM); in assay [13], 250 µg/mL (≈ 1280 µM); in assay [14], 250 µg/mL (≈ 1280 µM); in assay [16] it was 250 µg/mL (≈ 1280 µM); in assay [17], 250 µg/mL (≈ 1280 µM); in [18] it was 250 µg/mL (≈ 1280 µM). Further, the outcome in [3], in assay [4] and in assay [5] was inactive. In the assay on Leptospira interrogans, the MIC result was “inactive”.

Turning to `COc1cc(OC)c2c(O)c3c(cc2c1)OC(C)C(C)C3=O` (centres undefined), the result in assay [1], in [2], in assay [3], in assay [4] and in assay [5] was inactive.
